Source: ChEMBL document CHEMBL2417545, “6-methoxy-7-benzofuranoxy and 6-methoxy-7-indolyloxy analogues of 2-[2-(2,6-Dimethoxyphenoxy)ethyl]aminomethyl-1,4-benzodioxane (WB4101):1 discovery of a potent and selective α1D-adrenoceptor antagonist” (J Med Chem, 2013)

How the values were obtained:
[1] = molecular target: T1, Adrenergic receptor alpha-2 (Rattus norvegicus, UniProt P22086+P19328+P22909); assay: Antagonist activity at alpha-2 adrenoreceptor in Sprague-Dawley rat prostatic vas deferens assessed as reversal of clonidine-inhibited twitch responses of field-stimulated prostatic portion of vas deferens after 30 mins by Schild plot analysis; assay type: tissue-based
T1 sequence (P22086 whole entry): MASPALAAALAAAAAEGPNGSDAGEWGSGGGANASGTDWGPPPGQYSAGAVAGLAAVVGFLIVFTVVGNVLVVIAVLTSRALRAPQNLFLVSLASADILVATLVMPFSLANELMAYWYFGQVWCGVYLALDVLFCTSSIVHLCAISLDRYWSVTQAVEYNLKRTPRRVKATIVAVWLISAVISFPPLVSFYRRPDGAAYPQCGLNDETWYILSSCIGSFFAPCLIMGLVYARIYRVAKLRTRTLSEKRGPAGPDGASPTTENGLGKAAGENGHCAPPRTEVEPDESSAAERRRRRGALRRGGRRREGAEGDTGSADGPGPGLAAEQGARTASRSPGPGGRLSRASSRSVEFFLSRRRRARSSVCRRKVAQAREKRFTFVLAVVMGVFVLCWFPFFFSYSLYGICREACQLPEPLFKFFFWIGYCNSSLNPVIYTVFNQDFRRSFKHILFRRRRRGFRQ
T1 sequence (P19328 whole entry): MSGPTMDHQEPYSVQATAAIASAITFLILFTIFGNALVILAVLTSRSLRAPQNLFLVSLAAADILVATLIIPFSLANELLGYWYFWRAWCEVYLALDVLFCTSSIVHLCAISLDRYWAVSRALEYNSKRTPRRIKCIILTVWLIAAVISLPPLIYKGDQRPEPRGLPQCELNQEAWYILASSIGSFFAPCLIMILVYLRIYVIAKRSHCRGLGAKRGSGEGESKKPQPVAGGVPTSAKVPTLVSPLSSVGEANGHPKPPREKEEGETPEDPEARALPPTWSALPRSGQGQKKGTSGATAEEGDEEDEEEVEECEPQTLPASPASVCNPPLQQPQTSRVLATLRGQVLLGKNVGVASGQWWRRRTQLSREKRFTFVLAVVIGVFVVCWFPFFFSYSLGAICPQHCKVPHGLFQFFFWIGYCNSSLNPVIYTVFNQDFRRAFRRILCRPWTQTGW
T1 sequence (P22909 whole entry): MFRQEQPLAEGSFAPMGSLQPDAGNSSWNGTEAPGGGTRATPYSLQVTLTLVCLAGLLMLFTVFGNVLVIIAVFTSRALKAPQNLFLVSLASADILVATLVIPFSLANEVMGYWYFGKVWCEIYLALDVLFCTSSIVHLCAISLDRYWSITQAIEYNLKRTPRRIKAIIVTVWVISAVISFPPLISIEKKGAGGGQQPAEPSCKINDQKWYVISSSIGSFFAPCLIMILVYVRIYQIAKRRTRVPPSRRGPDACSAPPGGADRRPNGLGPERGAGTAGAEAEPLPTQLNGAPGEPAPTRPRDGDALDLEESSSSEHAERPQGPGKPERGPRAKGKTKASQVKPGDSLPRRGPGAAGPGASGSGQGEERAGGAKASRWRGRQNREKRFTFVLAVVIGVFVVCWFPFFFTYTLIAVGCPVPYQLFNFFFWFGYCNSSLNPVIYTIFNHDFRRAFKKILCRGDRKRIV
How it was run: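 Prostatic vas deferens in bath with propranolol 1 μM and desipramine 0.01 μM throughout. A cumulative clonidine control curve was run, then a second curve after 30 min antagonist equilibration. pA₂ from Schild plot of log(DR−1) vs log[antagonist], at least three antagonist concentrations, 3−5 repeats each.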

[2] = molecular target: T2, Alpha-1A adrenergic receptor (Rattus norvegicus, UniProt P43140); assay: Antagonist activity at alpha-1A adrenoreceptor in Sprague-Dawley rat prostatic vas deferens assessed as inhibition of noradrenaline-induced tissue contraction after 30 mins by Schild plot analysis; conditions: read-out: pA2 (converted)
T2 sequence (P43140 whole entry): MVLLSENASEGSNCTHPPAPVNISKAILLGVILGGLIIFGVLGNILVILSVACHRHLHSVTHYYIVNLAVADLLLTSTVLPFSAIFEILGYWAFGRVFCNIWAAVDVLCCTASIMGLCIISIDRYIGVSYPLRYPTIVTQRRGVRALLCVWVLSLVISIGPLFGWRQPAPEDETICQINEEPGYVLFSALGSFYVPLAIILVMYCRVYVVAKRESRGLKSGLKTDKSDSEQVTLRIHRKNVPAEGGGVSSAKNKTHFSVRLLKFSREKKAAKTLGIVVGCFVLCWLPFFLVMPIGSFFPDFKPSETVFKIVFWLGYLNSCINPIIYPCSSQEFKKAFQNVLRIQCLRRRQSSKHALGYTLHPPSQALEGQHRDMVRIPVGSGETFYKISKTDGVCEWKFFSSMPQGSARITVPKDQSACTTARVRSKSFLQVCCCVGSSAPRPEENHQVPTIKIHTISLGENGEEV
How it was run: (§1)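 Cumulative isotonic (−)-noradrenaline curves were run at 30 min intervals, the first discarded and the second taken as control, then a third after 30 min with antagonist. pA₂ from Schild plot, at least three antagonist concentrations, each tested 3−5 times.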

[3] = molecular target: T2, Alpha-1A adrenergic receptor; assay: Antagonist activity at alpha-1A adrenoreceptor in Sprague-Dawley rat prostate assessed as inhibition of noradrenaline-induced tissue contraction after 30 mins by Schild plot analysis; set-up: species or system Prostate gland; conditions: read-out: pA2 (converted)
How it was run: as §1, with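 “Isolated prostatic portion of vas deferens from 200−250 g rats, in gassed (95% O₂/5% CO₂) physiological salt solution at pH 7.4 with desipramine 0.01 μM. Cumulative” for “Cumulative”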

[4] = molecular target: T3, Alpha-1A adrenergic receptor (Homo sapiens, UniProt P35348); assay: Displacement of [3H]prazosin from human alpha-1A adrenoreceptor expressed in CHO cells after 30 mins; assay type: cell-based
T3 sequence (P35348 whole entry): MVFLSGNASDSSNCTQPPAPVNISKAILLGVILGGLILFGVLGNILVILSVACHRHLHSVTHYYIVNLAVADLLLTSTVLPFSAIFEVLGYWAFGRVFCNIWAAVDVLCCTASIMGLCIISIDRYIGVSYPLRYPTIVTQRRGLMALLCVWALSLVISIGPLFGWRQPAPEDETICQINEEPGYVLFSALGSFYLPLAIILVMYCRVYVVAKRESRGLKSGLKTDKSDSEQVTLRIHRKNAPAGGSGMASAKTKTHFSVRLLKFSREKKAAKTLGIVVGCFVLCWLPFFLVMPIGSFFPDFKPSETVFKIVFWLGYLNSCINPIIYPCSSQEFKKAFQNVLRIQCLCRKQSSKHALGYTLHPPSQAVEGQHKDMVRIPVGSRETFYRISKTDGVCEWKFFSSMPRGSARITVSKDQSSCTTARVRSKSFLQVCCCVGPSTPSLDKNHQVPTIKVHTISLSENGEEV
How it was run: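 Membranes from CHO cells expressing each α₁-AR subtype, incubated 30 min at 25 °C in 50 mM Tris HCl pH 7.7 with 10 μM pargyline and 0.1% ascorbic acid, plus 0.5 nM [³H]prazosin and varying test compound concentrations. Nonspecific binding was defined with 1 μM prazosin.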

Q: What does the source list for `COc1ccc2ccoc2c1OCCNC[C@H]1COc2ccccc2O1.Cl`?
A: pA2 [1]: 6.55; Kb [2]: 5.5 nM; Kb [3]: 1.95 nM; Ki [4]: 0.49 nM

Q: `COc1ccc2c(c1OCCNC[C@H]1COc3ccccc3O1)OCC2.Cl` was tested. Which pA2 [1] did it give?
A: 6.63

Q: What about the Kb [2] of the same compound?
A: 33.9 nM

Q: And the Kb [3]?
A: 13.2 nM

Q: What about the Ki [4] of the same compound?
A: 2 nM

Q: Which results are given for `COc1ccc2c(c1OCCNC[C@H]1COc3ccccc3O1)NCC2.Cl.Cl`?
A: pA2 [1]: 6.05; Kb [2]: 9.33 nM; Kb [3]: 3.63 nM; Ki [4]: 3.8 nM

Q: How did the pA2 [1] turn out when `COc1ccc2cc[nH]c2c1OCCNC[C@H]1COc2ccccc2O1` was run?
A: 6.09

Q: And the Kb [2]?
A: 4.9 nM

Q: What about the Kb [3] of the same compound?
A: 13.2 nM

Q: And the Ki [4]?
A: 178 nM
